Reference: PubChem BioAssay AID588487 (The Scripps Research Institute Molecular Screening Center, 2011)
Active and inactive are the calls of the source.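 Rule for the calls: active = inhibition of at least 50% against any of four protein arginine deiminase enzymes; inactive = the rest.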

Key:
Assay in all cases: PAD1-4 inhibition by competitive ABPP, late-stage follow-up, orthogonal assay for PAD4 inhibitor project, biochemical, fluorescence, gel-based ABPP, HTS hits (AID 588487)
[1] = target: Protein-arginine deiminase type-1 (Homo sapiens) (UniProt Q9ULC6); details: recombinant PAD1-4, gel-based ABPP, RFA probe fluorescence; PAD1; at 10 µM; stronger effect = higher value
Sequence of Protein-arginine deiminase type-1 (Homo sapiens) (Q9ULC6 whole entry, looked up): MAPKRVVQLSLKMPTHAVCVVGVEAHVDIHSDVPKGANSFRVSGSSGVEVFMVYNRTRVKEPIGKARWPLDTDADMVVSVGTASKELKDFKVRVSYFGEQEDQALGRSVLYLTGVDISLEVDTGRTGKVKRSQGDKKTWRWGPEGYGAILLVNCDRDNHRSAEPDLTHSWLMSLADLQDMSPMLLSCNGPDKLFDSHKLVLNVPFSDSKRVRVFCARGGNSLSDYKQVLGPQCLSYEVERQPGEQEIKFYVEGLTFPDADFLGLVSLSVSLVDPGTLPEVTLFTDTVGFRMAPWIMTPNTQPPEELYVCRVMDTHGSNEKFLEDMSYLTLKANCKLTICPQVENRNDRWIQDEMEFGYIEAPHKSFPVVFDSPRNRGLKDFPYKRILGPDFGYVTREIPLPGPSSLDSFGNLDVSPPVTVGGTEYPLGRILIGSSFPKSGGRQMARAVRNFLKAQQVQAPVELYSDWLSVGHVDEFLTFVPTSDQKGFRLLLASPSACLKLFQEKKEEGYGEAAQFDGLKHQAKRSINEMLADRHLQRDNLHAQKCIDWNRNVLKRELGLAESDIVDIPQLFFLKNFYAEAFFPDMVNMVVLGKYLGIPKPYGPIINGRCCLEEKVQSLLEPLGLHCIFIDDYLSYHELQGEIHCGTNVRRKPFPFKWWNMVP
Method in brief: (§1)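 System: Recombinant PAD1, PAD2, PAD3 or PAD4 | Input: PAD enzyme 10 µM | Probe or stimulus: RFA fluorescent probe at 1 µM | Compound: One 10 µM dose per compound | Schedule: 15 min compound pre-incubation plus 30 min probe step, 37 °C | Detection: in-gel fluorescence scan of probe-labeled PAD band after SDS-PAGE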

[2] = target: Protein-arginine deiminase type-2 (Homo sapiens) (UniProt Q9Y2J8); details: recombinant PAD1-4, gel-based ABPP, RFA probe fluorescence; PAD2; at 10 µM; stronger effect = higher value
Sequence of Protein-arginine deiminase type-2 (Homo sapiens) (Q9Y2J8 whole entry, looked up): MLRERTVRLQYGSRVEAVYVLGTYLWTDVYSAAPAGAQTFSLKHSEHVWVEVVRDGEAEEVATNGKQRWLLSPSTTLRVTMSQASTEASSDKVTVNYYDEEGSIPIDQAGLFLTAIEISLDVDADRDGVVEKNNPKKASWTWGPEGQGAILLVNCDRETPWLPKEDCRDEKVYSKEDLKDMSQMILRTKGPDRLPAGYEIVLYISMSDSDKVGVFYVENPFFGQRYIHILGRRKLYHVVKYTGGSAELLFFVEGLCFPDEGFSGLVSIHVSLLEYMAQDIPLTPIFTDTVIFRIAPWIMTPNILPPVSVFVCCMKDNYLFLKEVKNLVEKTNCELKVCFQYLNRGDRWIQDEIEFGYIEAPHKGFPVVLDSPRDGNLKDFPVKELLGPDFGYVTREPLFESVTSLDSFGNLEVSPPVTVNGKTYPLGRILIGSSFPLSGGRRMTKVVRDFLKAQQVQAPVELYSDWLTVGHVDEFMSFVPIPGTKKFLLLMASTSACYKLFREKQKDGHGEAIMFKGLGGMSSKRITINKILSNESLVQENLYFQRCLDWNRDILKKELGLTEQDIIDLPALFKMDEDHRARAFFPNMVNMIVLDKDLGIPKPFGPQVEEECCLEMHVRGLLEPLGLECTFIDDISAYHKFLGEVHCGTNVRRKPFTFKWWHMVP
Method in brief: as §1

[3] = target: Protein-arginine deiminase type-3 (Homo sapiens) (UniProt Q9ULW8); details: recombinant PAD1-4, gel-based ABPP, RFA probe fluorescence; PAD3; at 10 µM; stronger effect = higher value
Sequence of Protein-arginine deiminase type-3 (Homo sapiens) (Q9ULW8 whole entry, looked up): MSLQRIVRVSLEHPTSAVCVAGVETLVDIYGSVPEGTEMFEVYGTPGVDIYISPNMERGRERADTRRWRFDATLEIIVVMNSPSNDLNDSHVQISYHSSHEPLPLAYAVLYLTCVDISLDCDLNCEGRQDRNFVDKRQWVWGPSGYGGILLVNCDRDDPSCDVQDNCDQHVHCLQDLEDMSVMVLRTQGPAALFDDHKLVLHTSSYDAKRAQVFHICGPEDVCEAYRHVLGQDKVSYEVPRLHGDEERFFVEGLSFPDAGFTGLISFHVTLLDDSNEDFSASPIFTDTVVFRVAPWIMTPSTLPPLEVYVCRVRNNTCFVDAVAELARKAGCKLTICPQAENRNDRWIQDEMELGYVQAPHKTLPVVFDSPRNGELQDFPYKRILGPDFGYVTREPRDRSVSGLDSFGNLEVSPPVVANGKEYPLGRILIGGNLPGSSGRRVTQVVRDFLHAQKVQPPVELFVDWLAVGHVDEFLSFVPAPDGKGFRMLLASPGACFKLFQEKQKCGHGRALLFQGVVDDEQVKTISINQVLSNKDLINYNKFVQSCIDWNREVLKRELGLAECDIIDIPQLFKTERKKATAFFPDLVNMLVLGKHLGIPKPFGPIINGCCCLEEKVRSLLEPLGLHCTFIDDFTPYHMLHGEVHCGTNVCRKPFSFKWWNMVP
Method in brief: as §1

[4] = target: Protein-arginine deiminase type-4 (Homo sapiens) (UniProt Q9UM07); details: recombinant PAD1-4, gel-based ABPP, RFA probe fluorescence; PAD4; at 10 µM; stronger effect = higher value
Sequence of Protein-arginine deiminase type-4 (Homo sapiens) (Q9UM07 whole entry, looked up): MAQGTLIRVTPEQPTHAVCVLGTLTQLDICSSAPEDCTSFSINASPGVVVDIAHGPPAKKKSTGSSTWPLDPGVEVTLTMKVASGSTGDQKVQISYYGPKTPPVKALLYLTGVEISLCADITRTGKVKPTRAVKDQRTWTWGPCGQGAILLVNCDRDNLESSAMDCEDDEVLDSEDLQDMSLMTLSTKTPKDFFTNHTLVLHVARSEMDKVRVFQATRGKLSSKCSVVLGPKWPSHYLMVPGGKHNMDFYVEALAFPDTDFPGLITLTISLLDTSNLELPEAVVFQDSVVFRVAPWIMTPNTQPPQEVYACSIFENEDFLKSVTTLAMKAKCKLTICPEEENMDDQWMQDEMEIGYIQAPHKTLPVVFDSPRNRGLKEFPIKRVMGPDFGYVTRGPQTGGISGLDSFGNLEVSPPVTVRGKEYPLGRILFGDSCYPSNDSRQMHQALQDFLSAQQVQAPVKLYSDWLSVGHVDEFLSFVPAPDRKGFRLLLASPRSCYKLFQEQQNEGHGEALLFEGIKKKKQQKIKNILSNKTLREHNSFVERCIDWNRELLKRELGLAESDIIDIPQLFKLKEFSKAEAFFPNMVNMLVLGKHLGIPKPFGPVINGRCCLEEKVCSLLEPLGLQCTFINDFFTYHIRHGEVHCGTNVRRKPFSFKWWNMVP
Method in brief: as §1

SMILES	inhibition [1]	inhibition [2]	inhibition [3]	inhibition [4]
Cc1nn(-c2ccccc2)c(C)c1NC(=O)COc1ccc(Cl)cc1Cl	2% (inactive)	29% (inactive)	57%	12% (inactive)
Cn1c(SCC(=O)Nc2ccc(Br)cn2)nnc1C1CC1	17% (inactive)	19% (inactive)	-19% (inactive)	15% (inactive)
CN(C)C(CNC(=O)c1cc2ccccc2o1)c1ccco1 (stereo not given)	11% (inactive)	46% (inactive)	35% (inactive)	24% (inactive)
COc1cccc(NC(=O)C2c3cc(OC)c(OC)cc3C(=O)N(C)C2c2cccnc2)c1 (stereo not given)	15% (inactive)	22% (inactive)	26% (inactive)	61%
CN(C)CCN(Cc1ccccc1)c1ccccn1	13% (inactive)	46% (inactive)	-7% (inactive)	65%
Cc1nn(-c2cccc(Cl)c2)c2c1C(c1cccnc1)C(C#N)=C(N)O2 (stereo not given)	74%	28% (inactive)	-34% (inactive)	53%
Cc1cc(C)c(C#N)c(Sc2ccccc2N)n1	36% (inactive)	38% (inactive)	5% (inactive)	6% (inactive)
Cc1ccc(-c2nc3sc(C#N)c(N)n3c(=O)c2C#N)cc1	32% (inactive)	16% (inactive)	31% (inactive)	38% (inactive)
COc1ccc(-c2cc(=O)n(CCC#N)[nH]2)cc1	17% (inactive)	17% (inactive)	35% (inactive)	32% (inactive)
O=C(COc1ccccc1F)N1CCN(S(=O)(=O)/C=C/c2ccccc2)CC1	-10% (inactive)	25% (inactive)	3% (inactive)	42% (inactive)
CCOc1nc(Nc2ccc(OC)cc2OC)nc(OCC)n1	37% (inactive)	62%	46% (inactive)	20% (inactive)
Cc1cc(C)c(C)c(S(=O)(=O)N2CCC(C(=O)N3CCCC3)CC2)c1C	-32% (inactive)	-43% (inactive)	22% (inactive)	39% (inactive)
COc1cc(NC2c3ccccc3C(=O)N2Cc2ccccc2Cl)cc(OC)c1 (stereo not given)	38% (inactive)	17% (inactive)	-3% (inactive)	18% (inactive)
Cn1c(=O)c2c(ncn2CC(=O)Nc2nc(-c3ccccc3Cl)cs2)n(C)c1=O	0% (inactive)	25% (inactive)	-19% (inactive)	80%
Cc1oc2c(C)c(O)ccc2c(=O)c1-c1ccc2ccccc2n1	-33% (inactive)	50%	42% (inactive)	1% (inactive)
COc1ccc(CCNC(=O)c2c[nH]c3ccc(F)cc3c2=O)cc1OC	-15% (inactive)	35% (inactive)	23% (inactive)	33% (inactive)
COc1ccc(S(=O)(=O)Nc2ccccc2C)cc1	23% (inactive)	57%	-13% (inactive)	57%
Cn1c(SCC(=O)N/N=C/C=C/c2ccco2)nc2ccccc21	14% (inactive)	41% (inactive)	-13% (inactive)	38% (inactive)
COc1ccc(-c2cc(=O)[nH][nH]2)cc1	58%	53%	32% (inactive)	35% (inactive)
CC(=O)N(Cc1cc(=O)[nH]c2ccccc12)c1cccc(C)c1	58%	19% (inactive)	39% (inactive)	-7% (inactive)
COc1cccc(NC(=O)CN(C)C(=O)C23CC4CC(CC(Cl)(C4)C2)C3)c1	13% (inactive)	17% (inactive)	13% (inactive)	60%
CCN(Cc1ccc2c(c1)OCCO2)C(=O)CSc1nc(C)nc2sc(C)c(C)c12	43% (inactive)	24% (inactive)	24% (inactive)	-38% (inactive)
Cc1ccc(CNC(=O)c2ccc(C)c(S(=O)(=O)N3CCCCC3)c2)cc1	21% (inactive)	67%	31% (inactive)	19% (inactive)

SMILES	inhibition [1]	inhibition [2]	inhibition [3]	inhibition [4]
Cc1c(NC(=O)CSc2nccn2C)c(=O)n(-c2ccccc2)n1C	46% (inactive)	35% (inactive)	-7% (inactive)	66%
COc1ccc(/C=N/Nc2nncn2N)cc1Br	30% (inactive)	44% (inactive)	-24% (inactive)	55%
CN(C)CCCNc1cn[nH]c(=O)c1Cl	33% (inactive)	61%	-58% (inactive)	41% (inactive)
Cc1nonc1OC(C)CNc1ccc([N+](=O)[O-])cc1 (stereo not given)	46% (inactive)	38% (inactive)	38% (inactive)	22% (inactive)
COc1cccc(/C=C2/CN(C)CC3=C2OC(N)=C(C#N)C3c2cccc(OC)c2)c1 (stereo not given)	-47% (inactive)	92%	48% (inactive)	-5% (inactive)
CS(=O)(=O)c1ccc(N)c(SSc2cc(S(C)(=O)=O)ccc2N)c1	27% (inactive)	14% (inactive)	35% (inactive)	-7% (inactive)
O=C(O)CCC(=O)Nc1ccc(SSc2ccc(NC(=O)CCC(=O)O)cc2)cc1	35% (inactive)	40% (inactive)	34% (inactive)	45% (inactive)
CC(=O)Nc1c2c3c(cccc3n(C)c1=O)C(=O)c1ccccc1-2	-5% (inactive)	37% (inactive)	32% (inactive)	28% (inactive)
O=C(NCC1CCCO1)c1cc2c([nH]c3ccccc32)c(-c2ccc(F)cc2)n1 (stereo not given)	36% (inactive)	13% (inactive)	-27% (inactive)	78%
O=c1cc(-c2cccc([N+](=O)[O-])c2)[nH][nH]1	24% (inactive)	18% (inactive)	5% (inactive)	29% (inactive)
O=C(O)c1ccc(S(=O)(=O)c2ccc3c(c2)C(=O)N(c2ccc(O)cc2)C3=O)cc1	18% (inactive)	32% (inactive)	34% (inactive)	-3% (inactive)
CCOc1c(Br)cc(/C=C2\C(=O)N(CCC#N)N=C2C)cc1OC	45% (inactive)	25% (inactive)	15% (inactive)	52%
O=C(CN1CCCCCC1)Nc1ccc(Br)cc1Br	41% (inactive)	-16% (inactive)	31% (inactive)	-53% (inactive)
Cc1cc(C)cc(NC(=S)/C(=C(\[O-])c2ccc(Cl)s2)[n+]2cccc(C)c2)c1	-1% (inactive)	50%	28% (inactive)	-8% (inactive)
O=[N+]([O-])c1ccc2nc(-c3ccccc3)n(OCc3ccc(Cl)cc3)c2c1	3% (inactive)	36% (inactive)	36% (inactive)	-3% (inactive)
O=C(NC1CCCCC1)C(c1cccs1)N(CCCN1CCOCC1)C(=O)c1ccc(-c2ccccc2)[nH]1 (stereo not given)	-42% (inactive)	-27% (inactive)	15% (inactive)	59%
CCOc1ccccc1C(=O)NCC(=O)NCCCc1ccccc1	-8% (inactive)	26% (inactive)	11% (inactive)	31% (inactive)
O=C(O)c1[nH]c2ccccc2c1-c1ccccc1	17% (inactive)	14% (inactive)	10% (inactive)	40% (inactive)
COc1ccc(-c2noc3c2-c2nc(-c4ccc(Br)cc4)sc2CC3)cc1	33% (inactive)	32% (inactive)	-23% (inactive)	47% (inactive)
Cc1ccc(C2CC(=O)Oc3cc(O)ccc32)cc1 (stereo not given)	40% (inactive)	-2% (inactive)	43% (inactive)	-30% (inactive)
CCNC(=S)NNC(=O)c1csc(C)c1	2% (inactive)	-19% (inactive)	14% (inactive)	25% (inactive)
CCN(CC)c1cccc(OC2=NS(=O)(=O)c3ccccc32)c1	60%	50%	32% (inactive)	17% (inactive)
